{
  "source": "paper PMC8265689",
  "about": "(Journal of the American Chemical Society, 2021)",
  "key": {"[1]": {"details": "in MeOH, used as standard; cited from earlier work"}, "DU-145 cells [2]": {"tested_on": "DU-145 cells", "assay": "Chou–Talalay synergy determination with vinblastine", "assay_type": "cell-based, human", "details": "light conditions", "how_it_was_run": "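DU-145 cells (7000/well, DMEM with 10% FBS and penicillin/streptomycin) were grown overnight (16 h, 37 °C, 5% CO₂). They were pretreated 1 h with test compound (10–1 μM) or vehicle (1% DMSO), then switched to vinblastine (10–0.5 nM) or vehicle, in quadruplicate. Blue light 460–470 nm for 20 min, then 72 h. MTT read at 570 nm, blank-subtracted, as percent effect. Chou–Talalay EC50 and CI computed per combination.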"}, "DU-145 cells [3]": {"tested_on": "DU-145 cells", "assay": "DU-145 viability", "assay_type": "cell-based, human", "details": "5 μM, vinblastine 0–5 nM, blue light, Figure 7C", "how_it_was_run": "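DU-145 cells (7000/well) were grown overnight, then given test compound (5 μM, 1% DMSO) in octuplicate for 1 h at 37 °C. Medium was replaced with vinblastine (5 nM; 2.5 or 5 nM in one set) or vehicle. Plates received blue LED light (460–470 nm, 20 min, 56 J/cm²) or were kept dark, then 72 h. MTT read at 570 nm, blank-normalized, as percent of vehicle control.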"}},
  "data": [
    {"compound": "[Ru+2].c1ccc(-c2ccccn2)nc1.c1ccc(-c2ccccn2)nc1.c1ccc(-c2ccccn2)nc1", "note": "[[Ru(bpy)3]^2+]", "values": [
      {"measurement": "Quantum yield of singlet oxygen production (ΦΔ)", "setting": "[1]", "result": 0.81}
    ]},
    {"compound": "[Ru(tpy)(Me2dppn)(py)](PF6)2 [Compound 27, reference compound]", "values": [
      {"measurement": "synergism with vinblastine (Chou–Talalay)", "setting": "DU-145 cells [2]", "result": "weaker synergism"},
      {"measurement": "synergy with vinblastine (viability)", "setting": "DU-145 cells [3]", "result": "does not"}
    ]}
  ]
}
